Experimental data taken from ChEMBL document CHEMBL1134652, “N-Methyl scan of somatostatin octapeptide agonists produces interesting effects on receptor subtype specificity” (J Med Chem, 2001).
Where a SMILES comes first, the peptide text is derived from it. Bridges are numbered along the chain shown (N, C = ends). [ ]: non-standard residue; d: D form. NMeY = CN[C@@H](Cc1ccc(O)cc1)C(=O)O; NMeT = CN[C@H](C(=O)O)[C@@H](C)O; NMeK = CN[C@@H](CCCCN)C(=O)O; NMeC = CN[C@@H](CS)C(=O)O

Assays:
Rattus norvegicus = species on record: Rattus norvegicus; assay: in vitro Agonist activity (inhibition of growth hormone release) on cultured rat pituitary cells; assay type: functional, cell-based; conditions: Pituitary gland cell
Method in brief: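 Anterior pituitary cells from adult male rats were dispersed with trypsin/DNase and cultured 4–5 days at about 200 000 cells/well. GH in the medium was measured by double-antibody RIA.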

[1] = target: Somatostatin receptor type 5 (Homo sapiens, UniProt P35346); assay: Binding affinity was determined on cloned human somatostatin receptor-1 (hsst5)
[2] = target: Somatostatin receptor type 1 (Homo sapiens, UniProt P30872); assay: Binding affinity was determined on cloned human somatostatin receptor-1 (hsst1)
Method in brief: (§1)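 Membranes from CHO-K1 cells stably transfected with human sst1, sst2 or sst4 (calcium phosphate, G418 selection), resuspended in 10 mM Tris-HCl. Filtered on GF/C; nonspecific binding measured with 1.0 μM SRIF. Kd from concentration-dependent displacement.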

[3] = target: Somatostatin receptor type 2 (Homo sapiens, UniProt P30874); assay: Binding affinity was determined on cloned human somatostatin receptor-1 (hsst2); method in brief: as §1
[4] = target: Somatostatin receptor type 4 (Homo sapiens, UniProt P31391); assay: Binding affinity was determined on cloned human somatostatin receptor-1 (hsst4)
Method in brief: as §1, with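 “Tris-HCl. Incubated 30 min at 37 °C with 0.05 nM [125I]Tyr11-SRIF (sst1, sst4) or [125I]MK-678 (sst2) in HEPES pH 7.4 with BSA, MgCl2 and protease inhibitors.” for “Tris-HCl.”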

[5] = target: Somatostatin receptor type 3 (Homo sapiens, UniProt P32745); assay: Binding affinity was determined on cloned human somatostatin receptor-1 (hsst3)
Sequence of Somatostatin receptor type 3 (P32745 whole entry): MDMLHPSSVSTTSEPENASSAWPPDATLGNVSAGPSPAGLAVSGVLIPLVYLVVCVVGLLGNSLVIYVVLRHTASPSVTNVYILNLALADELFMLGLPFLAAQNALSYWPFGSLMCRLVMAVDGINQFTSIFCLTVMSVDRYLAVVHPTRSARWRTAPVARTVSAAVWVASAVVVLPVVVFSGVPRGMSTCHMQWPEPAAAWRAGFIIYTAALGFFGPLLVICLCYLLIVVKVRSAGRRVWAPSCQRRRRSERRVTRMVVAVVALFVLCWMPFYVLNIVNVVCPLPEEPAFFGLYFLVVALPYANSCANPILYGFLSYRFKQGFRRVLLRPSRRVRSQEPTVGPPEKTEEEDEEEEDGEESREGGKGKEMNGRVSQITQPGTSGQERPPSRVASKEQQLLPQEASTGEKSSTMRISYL

Sequence of Somatostatin receptor type 2 (P30874 whole entry): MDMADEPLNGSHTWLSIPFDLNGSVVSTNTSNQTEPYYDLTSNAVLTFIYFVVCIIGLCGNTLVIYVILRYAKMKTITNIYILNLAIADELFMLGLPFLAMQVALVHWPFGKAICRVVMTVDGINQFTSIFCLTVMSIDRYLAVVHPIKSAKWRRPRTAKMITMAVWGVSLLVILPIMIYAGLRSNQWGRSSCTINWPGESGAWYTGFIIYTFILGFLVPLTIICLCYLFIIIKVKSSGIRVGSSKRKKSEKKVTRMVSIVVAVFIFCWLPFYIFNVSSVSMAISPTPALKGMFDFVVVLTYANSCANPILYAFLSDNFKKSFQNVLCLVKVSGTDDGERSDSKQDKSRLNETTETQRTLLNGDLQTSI
Sequence of Somatostatin receptor type 1 (P30872 whole entry): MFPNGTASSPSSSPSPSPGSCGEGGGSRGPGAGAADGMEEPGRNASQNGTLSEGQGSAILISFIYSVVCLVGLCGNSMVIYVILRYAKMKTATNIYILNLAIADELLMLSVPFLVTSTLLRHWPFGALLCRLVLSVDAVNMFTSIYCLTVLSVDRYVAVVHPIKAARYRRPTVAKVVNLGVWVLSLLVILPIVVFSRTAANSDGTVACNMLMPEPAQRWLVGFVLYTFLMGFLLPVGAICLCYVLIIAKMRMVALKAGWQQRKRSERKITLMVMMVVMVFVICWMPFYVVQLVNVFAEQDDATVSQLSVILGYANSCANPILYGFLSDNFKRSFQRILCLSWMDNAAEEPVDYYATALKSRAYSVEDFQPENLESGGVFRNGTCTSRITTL
Sequence of Somatostatin receptor type 4 (P31391 whole entry): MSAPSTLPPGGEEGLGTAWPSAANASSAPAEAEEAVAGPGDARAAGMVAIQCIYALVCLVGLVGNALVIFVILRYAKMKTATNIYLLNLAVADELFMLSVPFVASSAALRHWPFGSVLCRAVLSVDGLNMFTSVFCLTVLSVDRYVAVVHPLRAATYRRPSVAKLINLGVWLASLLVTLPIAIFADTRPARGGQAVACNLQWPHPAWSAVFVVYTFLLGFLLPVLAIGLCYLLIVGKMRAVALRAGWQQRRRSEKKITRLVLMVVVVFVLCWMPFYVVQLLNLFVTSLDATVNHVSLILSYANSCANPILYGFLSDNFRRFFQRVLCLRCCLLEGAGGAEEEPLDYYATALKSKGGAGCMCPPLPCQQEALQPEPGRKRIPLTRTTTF
Sequence of Somatostatin receptor type 5 (P35346 whole entry): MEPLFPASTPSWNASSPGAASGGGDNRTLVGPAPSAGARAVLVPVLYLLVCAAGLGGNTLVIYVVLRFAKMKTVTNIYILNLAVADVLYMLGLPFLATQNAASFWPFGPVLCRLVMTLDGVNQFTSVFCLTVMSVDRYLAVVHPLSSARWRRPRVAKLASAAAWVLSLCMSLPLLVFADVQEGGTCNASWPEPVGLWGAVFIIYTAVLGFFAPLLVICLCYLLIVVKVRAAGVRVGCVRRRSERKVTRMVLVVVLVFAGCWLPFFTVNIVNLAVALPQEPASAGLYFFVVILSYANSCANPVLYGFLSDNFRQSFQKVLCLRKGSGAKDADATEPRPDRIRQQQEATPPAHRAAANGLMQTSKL

SMILES	IC50 (Rattus norvegicus) [nM]	Kd [3] [nM]	further results
C[C@@H](O)[C@@H]1NC(=O)[C@H](CCCCN)NC(=O)[C@@H](Cc2c[nH]c3ccccc23)NC(=O)[C@H](Cc2ccccc2)NC(=O)[C@@H](NC(=O)[C@H](N)Cc2ccccc2)CSSC[C@@H](C(=O)N(C)[C@H](C(N)=O)[C@@H](C)O)NC1=O	28.8	–	–
C[C@@H](O)[C@H](NC(=O)[C@@H]1CSSC[C@H](N(C)C(=O)[C@H](N)Cc2ccccc2)C(=O)N[C@@H](Cc2ccccc2)C(=O)N[C@H](Cc2c[nH]c3ccccc23)C(=O)N[C@@H](CCCCN)C(=O)N[C@@H]([C@@H](C)O)C(=O)N1)C(N)=O	0.36	–	–
CN[C@H](Cc1ccccc1)C(=O)N[C@H]1CSSC[C@@H](C(=O)N[C@H](C(N)=O)[C@@H](C)O)NC(=O)[C@H]([C@@H](C)O)NC(=O)[C@H](CCCCN)NC(=O)[C@@H](Cc2c[nH]c3ccccc23)NC(=O)[C@H](Cc2ccccc2)NC1=O	–	1.03	Kd [1]: 4.89 nM; Kd [2]: 316 nM; Kd [4]: > 1000 nM; Kd [5]: 17.9 nM
C[C@@H](O)[C@H](NC(=O)[C@@H]1CSSC[C@H](NC(=O)[C@H](N)Cc2ccccc2)C(=O)N[C@@H](Cc2ccccc2)C(=O)N[C@H](Cc2c[nH]c3ccccc23)C(=O)N[C@@H](CCCCN)C(=O)N[C@@H]([C@@H](C)O)C(=O)N1)C(N)=O	0.16	–	–
C[C@@H](O)[C@H](NC(=O)[C@@H]1CSSC[C@H](NC(=O)[C@@H](N)Cc2ccc(O)cc2)C(=O)N[C@@H](Cc2ccccc2)C(=O)N[C@H](Cc2c[nH]c3ccccc23)C(=O)N[C@@H](CCCCN)C(=O)N[C@@H]([C@@H](C)O)C(=O)N1)C(N)=O (H-YCF[dW]KTCT-NH2; disulfide 2-7)	1.11	–	–
C[C@@H](O)[C@H](NC(=O)[C@@H]1CSSC[C@H](NC(=O)[C@@H](N)Cc2ccc(O)cc2)C(=O)N[C@@H](Cc2ccccc2)C(=O)N[C@H](Cc2c[nH]c3ccccc23)C(=O)N[C@@H](CCCCN)C(=O)N[C@@H]([C@@H](C)O)C(=O)N1C)C(N)=O (H-YCF[dW]KT[NMeC]T-NH2; disulfide 2-7)	–	56.2	–
C[C@@H](O)[C@H](NC(=O)[C@@H]1CSSC[C@H](NC(=O)[C@@H](N)Cc2ccc(O)cc2)C(=O)N[C@@H](Cc2ccccc2)C(=O)N[C@H](Cc2c[nH]c3ccccc23)C(=O)N[C@@H](CCCCN)C(=O)N(C)[C@@H]([C@@H](C)O)C(=O)N1)C(N)=O (H-YCF[dW]K[NMeT]CT-NH2; disulfide 2-7)	–	–	Kd [4]: 1000 nM
C[C@@H](O)[C@H](NC(=O)[C@@H]1CSSC[C@H](NC(=O)[C@@H](N)Cc2ccc(O)cc2)C(=O)N[C@@H](Cc2ccccc2)C(=O)N[C@H](Cc2c[nH]c3ccccc23)C(=O)N(C)[C@@H](CCCCN)C(=O)N[C@@H]([C@@H](C)O)C(=O)N1)C(N)=O (H-YCF[dW][NMeK]TCT-NH2; disulfide 2-7)	27.4	–	–
CN[C@@H](Cc1ccc(O)cc1)C(=O)N[C@H]1CSSC[C@@H](C(=O)N[C@H](C(N)=O)[C@@H](C)O)NC(=O)[C@H]([C@@H](C)O)NC(=O)[C@H](CCCCN)NC(=O)[C@@H](Cc2c[nH]c3ccccc23)NC(=O)[C@H](Cc2ccccc2)NC1=O (H-[NMeY]CF[dW]KTCT-NH2; disulfide 2-7)	–	9.74	Kd [2]: 811 nM
